Experimental data taken from ChEMBL document CHEMBL3797200, “Mohangic Acids A-E, p-Aminoacetophenonic Acids from a Marine-Mudflat-Derived Streptomyces sp” (J Nat Prod, 2016).
The source made the active and inactive calls. No cut-off for these calls is given here.

Legend:
[1] = test system: Candida albicans; experiment: Antifungal activity against Candida albicans; type: functional
[2] = test system: Kocuria rhizophila; experiment: Antibacterial activity against Kocuria rhizophila; type: functional
[3] = Cytotoxicity against human SNU638 cells after 72 hrs by SRB assay; type: functional, cell-based; settings: SNU-638, 72 h
[4] = species on record: Mus musculus; experiment: Induction of Quinone reductase activity in mouse Hepa1c1c7 cells at 20 uM after 24 hrs by MTT assay relative to control; type: cell-based
Outline: (§1)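 Hepa-1c1c7 murine hepatoma cells plated at 20 000 cells/mL, grown 24 h (37 °C, 5% CO2), then compound-treated 24 h; vehicle 0.1% DMSO, β-naphthoflavone 2 μM positive control. Lysis in Tris/NaCl/MgCl2/0.5% NP-40, then FAD, G6P/G6PDH, NADP, MTT, menadione mix, 10 min; MTT reduction at 610 nm, crystal violet protein on parallel plates; SA = (MTTabs/CVabs)×3345, nmol/min/mg; mean ± SD of four determinations.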

[5] = test system: Proteus hauseri; experiment: Antibacterial activity against Proteus hauseri; type: functional
[6] = test system: Aspergillus fumigatus; experiment: Antifungal activity against Aspergillus fumigatus; type: functional
[7] = test system: A549; experiment: Cytotoxicity against human A549 cells after 72 hrs by SRB assay; type: functional, cell-based; settings: A549, 72 h
[8] = test system: Escherichia coli; experiment: Antibacterial activity against Escherichia coli; type: functional
[9] = test system: Bacillus subtilis; experiment: Antibacterial activity against Bacillus subtilis; type: functional
[10] = Cytotoxicity against human SKHEP1 cells after 72 hrs by SRB assay; type: functional, cell-based; settings: SK-HEP1, 72 h
[11] = Cytotoxicity against human HCT116 cells after 72 hrs by SRB assay; type: functional, cell-based; settings: HCT-116, 72 h
[12] = test system: Staphylococcus aureus; experiment: Antibacterial activity against Staphylococcus aureus; type: functional
[13] = test system: MDA-MB-231; experiment: Cytotoxicity against human MDA-MB-231 cells after 72 hrs by SRB assay; type: functional, cell-based; settings: MDA-MB-231, 72 h
[14] = test system: K562; experiment: Cytotoxicity against human K562 cells after 72 hrs by SRB assay; type: functional, cell-based; settings: K562, 72 h
[15] = test system: Salmonella enterica; experiment: Antibacterial activity against Salmonella enterica; type: functional
[16] = species on record: Mus musculus; experiment: Induction of Quinone reductase activity in mouse Hepa1c1c7 cells at 30 uM after 24 hrs by MTT assay relative to control; type: cell-based; outline: as §1
[17] = species on record: Mus musculus; experiment: Induction of Quinone reductase activity in mouse Hepa1c1c7 cells at 2 uM after 24 hrs by MTT assay relative to control; type: cell-based; outline: as §1
[18] = Cytotoxicity against mouse Hepa1c1c7 cells; type: cell-based
[19] = species on record: Mus musculus; experiment: Induction of Quinone reductase activity in mouse Hepa1c1c7 cells at 5 uM after 24 hrs by MTT assay relative to control; type: cell-based; outline: as §1
[20] = species on record: Mus musculus; experiment: Induction of Quinone reductase activity in mouse Hepa1c1c7 cells at 10 uM after 24 hrs by MTT assay relative to control; type: cell-based; outline: as §1
[21] = species on record: Mus musculus; experiment: Induction of Quinone reductase activity in mouse Hepa1c1c7 cells after 24 hrs by MTT assay; type: cell-based; outline: as §1

| MIC [1] [µM] | MIC [2] [µM] | MIC [5] [µM] | MIC [6] [µM] | MIC [8] [µM] | MIC [9] [µM] | MIC [12] [µM] | MIC [15] [µM] | SMILES | IC50 [3] [µM] | Activity [4] | IC50 [7] [µM] | IC50 [10] [µM] | IC50 [11] [µM] | IC50 [13] [µM] | IC50 [14] [µM] | other results |
| --- | --- | --- | --- | --- | --- | --- | --- | --- | --- | --- | --- | --- | --- | --- | --- | --- |
| > 128 | > 128 | > 128 | > 128 | > 128 | > 128 | > 128 | > 128 | C[C@H](/C=C/C=C/C=C/[C@H](O)CC(=O)O)[C@@H](O)[C@H](C)C[C@@H](C)[C@H](O)CC(=O)c1ccc(N)cc1 | > 10 | inactive | > 10 | > 10 | > 10 | > 10 | > 10 |  |
| > 128 | > 128 | > 128 | > 128 | > 128 | > 128 | > 128 | > 128 | CC(=O)Nc1ccc(C(=O)C[C@@H](O)[C@H](C)C[C@@H](C)[C@H](O)[C@H](C)/C=C/C=C/C=C/[C@H](O)CC(=O)O)cc1 | > 10 | inactive | > 10 | > 10 | > 10 | > 10 | > 10 |  |

More lines, now with the values behind:

| SMILES | MIC [1] [µM] | MIC [2] [µM] | MIC [5] [µM] | MIC [6] [µM] | MIC [8] [µM] | MIC [9] [µM] | MIC [12] [µM] | MIC [15] [µM] | IC50 [3] [µM] | Activity [4] | IC50 [7] [µM] | IC50 [10] [µM] | IC50 [11] [µM] | IC50 [13] [µM] | IC50 [14] [µM] | other results |
| --- | --- | --- | --- | --- | --- | --- | --- | --- | --- | --- | --- | --- | --- | --- | --- | --- |
| CC(=O)Nc1ccc([C@H](O)C[C@@H](O)[C@H](C)C[C@@H](C)[C@H](O)[C@H](C)/C=C/C=C/C=C/[C@H](O)CC(=O)O)cc1 | > 128 | > 128 | > 128 | > 128 | > 128 | > 128 | > 128 | > 128 | > 10 | inactive | > 10 | > 10 | > 10 | > 10 | > 10 |  |
| C[C@H](/C=C/C=C/C=C/[C@H](O)CC(=O)O)[C@@H](O)[C@H](C)C[C@@H](C)[C@H](O)CC(=O)c1ccc(N[C@@H]2O[C@H](CO)[C@@H](O)[C@H](O)[C@H]2O)cc1 | > 128 | > 128 | > 128 | > 128 | > 128 | > 128 | > 128 | > 128 | > 10 |  | > 10 | > 10 | > 10 | > 10 | > 10 | fold change (FC) [16]: 2.2; fold change (FC) [4]: 2.1; fold change (FC) [17]: 1.3; Activity [18]: Non-toxic; fold change (FC) [19]: 1.5; fold change (FC) [20]: 1.8; Activity [21]: Dose-dependent effect |
| CNc1ccc(C(=O)C[C@@H](O)[C@H](C)C[C@@H](C)[C@H](O)[C@H](C)/C=C/C=C/C=C/[C@H](O)CC(=O)O)cc1 | > 128 | > 128 | > 128 | > 128 | > 128 | > 128 | > 128 | > 128 | > 10 | inactive | > 10 | > 10 | > 10 | > 10 | > 10 |  |
